Entries after “also recorded” stand apart in the source; their conditions may differ.
How the values were obtained:
SGLT1 = biological target: T1, SGLT1 (Homo sapiens, UniProt P13866); assay: Flavonoid uptake/transport in Caco-2 BBe1 cells with phloridzin; format: in vitro ADME; conditions: 50 μM flavonoid, 4 h; for fold change of glycoside transport by phloridzin-mediated inhibition: 1 μM phloridzin 30 min pretreatment, basolateral transport; for effect of phloridzin on cellular uptake and transport of the flavonoid / effect of phloridzin on cellular uptake of the flavonoid: 1 μM phloridzin; for effect of phloridzin on cellular uptake of the flavonoid: cell lysate
T1 sequence (P13866 1-664): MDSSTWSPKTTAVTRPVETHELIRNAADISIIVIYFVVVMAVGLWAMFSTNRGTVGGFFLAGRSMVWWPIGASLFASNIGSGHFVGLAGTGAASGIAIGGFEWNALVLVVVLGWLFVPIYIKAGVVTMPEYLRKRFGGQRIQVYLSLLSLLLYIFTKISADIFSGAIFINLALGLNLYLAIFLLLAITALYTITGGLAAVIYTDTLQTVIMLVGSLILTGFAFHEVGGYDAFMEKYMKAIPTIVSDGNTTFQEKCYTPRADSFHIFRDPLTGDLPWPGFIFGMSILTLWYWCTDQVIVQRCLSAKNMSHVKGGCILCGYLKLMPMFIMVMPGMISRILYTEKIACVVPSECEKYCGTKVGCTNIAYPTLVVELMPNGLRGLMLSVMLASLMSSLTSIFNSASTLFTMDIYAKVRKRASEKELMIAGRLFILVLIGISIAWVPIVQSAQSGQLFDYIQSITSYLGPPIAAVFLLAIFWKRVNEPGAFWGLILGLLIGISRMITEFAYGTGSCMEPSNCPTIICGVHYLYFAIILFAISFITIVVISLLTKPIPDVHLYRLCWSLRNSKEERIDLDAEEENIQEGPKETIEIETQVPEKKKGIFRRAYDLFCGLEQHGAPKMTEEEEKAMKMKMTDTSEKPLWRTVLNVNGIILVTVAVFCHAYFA
Method in brief: (§1)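 Quantitation was by HPLC on a phenyl-hexyl column (DAD, 360 and 520 nm), using external standard curves from 0–50 μM. Values are expressed as percent of the amount added apically. Data are mean ± SEM of at least three independent experiments.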

Caco-2 BBe1 monolayers = format: in vitro ADME, human; conditions: 50 μM apical, 0.5, 2 and 4 h, cell lysate and basolateral compartment
Method in brief: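 Cells at passage 50–60 were grown on PET inserts (3 × 10^4 cells/well) in supplemented high-glucose DMEM at 37 °C, 5% CO2. Monolayers with TEER >400 Ω cm2 on day 9 were used. 50 μM test compound in HBSS pH 6.4 was applied apically, with HBSS/10 mM HEPES pH 7.4 basolaterally. Basolateral medium and sonicated, methanol/2% FA-extracted lysates were sampled at 0.5, 2 and 4 h.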

Caco-2 BBe1 cells = assay: Cellular glucose; format: cell-based, human; conditions: 50 μM, 2 h pretreatment, 2-NBDG fluorescence, vs positive control
Method in brief: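 Cells seeded at 1 × 10^5 per well and grown overnight, then PBS-washed. Pretreated with 50 μM test compound in glucose-free DMEM for 2 h. Glucose-free DMEM containing 300 μg/mL 2-NBDG was then added for another 2 h. After a PBS wash, fluorescence was read at ex 485/em 535 nm and compared with the positive control group.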

GLUT2 = biological target: T2, GLUT2 (Homo sapiens, UniProt P11168); assay: Flavonoid uptake/transport in Caco-2 BBe1 cells with phloretin; format: in vitro ADME; conditions: 1 μM phloretin, 50 μM flavonoid, 4 h, cell lysate
T2 sequence (P11168 1-524): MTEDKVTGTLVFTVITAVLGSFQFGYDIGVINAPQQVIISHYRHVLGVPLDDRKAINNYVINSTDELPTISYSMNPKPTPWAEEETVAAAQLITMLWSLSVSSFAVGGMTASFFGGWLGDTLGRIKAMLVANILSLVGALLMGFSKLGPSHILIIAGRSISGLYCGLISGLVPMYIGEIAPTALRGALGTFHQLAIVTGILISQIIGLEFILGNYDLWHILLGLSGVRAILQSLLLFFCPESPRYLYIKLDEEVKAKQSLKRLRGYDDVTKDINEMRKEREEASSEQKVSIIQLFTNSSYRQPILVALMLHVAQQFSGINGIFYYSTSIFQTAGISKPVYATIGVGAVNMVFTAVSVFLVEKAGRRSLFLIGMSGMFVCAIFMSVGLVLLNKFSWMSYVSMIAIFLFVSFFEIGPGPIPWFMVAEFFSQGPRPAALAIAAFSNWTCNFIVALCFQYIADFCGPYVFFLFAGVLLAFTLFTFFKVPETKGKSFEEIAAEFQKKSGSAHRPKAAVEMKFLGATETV
Method in brief: as §1

Caco-2 cells = conditions: SGLT1-depended manner; cited from earlier work

OC[C@H]1O[C@@H](Oc2cc3c(O)cc(O)cc3[o+]c2-c2ccc(O)c(O)c2)[C@H](O)[C@@H](O)[C@@H]1O [C-3-G, cyanidin 3-O-glucoside]
fold change of glycoside transport by phloridzin-mediated inhibition (SGLT1): 3.29 fold
effect of phloridzin on cellular uptake and transport of the flavonoid (SGLT1): significantly reduced the amount of cellular and transported
effect of phloridzin on cellular uptake of the flavonoid (SGLT1): less significant
cellular uptake and transport kinetics (Caco-2 BBe1 monolayers): continued to increase as the incubation period extends from 30 min to 4 h

O=c1c(O[C@@H]2O[C@H](CO)[C@@H](O)[C@H](O)[C@H]2O)c(-c2ccc(O)c(O)c2)oc2cc(O)cc(O)c12 [Q-3-G, quercetin 3-β-D-glucoside]
fold change of glycoside transport by phloridzin-mediated inhibition (SGLT1): 2.31 fold
effect of phloridzin on cellular uptake and transport of the flavonoid (SGLT1): significantly reduced the amount of cellular and transported

Oc1cc(O)c2cc(O)c(-c3ccc(O)c(O)c3)[o+]c2c1 [cyanidin]
effect of phloridzin on cellular uptake and transport of the flavonoid (SGLT1): no effect on the uptake and transport
inhibition of glucose uptake (Caco-2 BBe1 cells): significantly blocked the glucose uptake
cellular uptake and transport kinetics (Caco-2 BBe1 monolayers): noticeable decrease; also recorded: readily permeated into the intestinal mucosa within 2 h

OC[C@H]1O[C@@H](Oc2cc3c(O[C@@H]4O[C@H](CO)[C@@H](O)[C@H](O)[C@H]4O)cc(O)cc3[o+]c2-c2ccc(O)c(O)c2)[C@H](O)[C@@H](O)[C@@H]1O [cyanin, cyanidin 3,5-diglucoside]
fold change of glycoside transport by phloridzin-mediated inhibition (SGLT1): 6.45 fold
effect of phloridzin on cellular uptake and transport of the flavonoid (SGLT1): significantly reduced the amount of cellular and transported
effect of phloridzin on cellular uptake of the flavonoid (SGLT1): significantly inhibited by phloridzin
effect of phloretin on cellular uptake of the flavonoid (GLUT2): significantly inhibited cellular uptake
cellular uptake and transport kinetics (Caco-2 BBe1 monolayers): continued to increase as the incubation period extends from 30 min to 4 h

O=c1c(O)c(-c2ccc(O)c(O)c2)oc2cc(O)cc(O)c12 [quercetin]
effect of phloridzin on cellular uptake and transport of the flavonoid (SGLT1): no effect on the uptake and transport
inhibition of glucose uptake (Caco-2 BBe1 cells): significantly blocked the glucose uptake
cellular uptake and transport kinetics (Caco-2 BBe1 monolayers): both concentrations continued to increase; also recorded: readily permeated into the intestinal mucosa within 2 h

C[C@@H]1O[C@@H](OC[C@H]2O[C@@H](Oc3c(-c4ccc(O)c(O)c4)oc4cc(O)cc(O)c4c3=O)[C@H](O)[C@@H](O)[C@@H]2O)[C@H](O)[C@H](O)[C@H]1O [rutin, quercetin 3-rutinoside]
fold change of glycoside transport by phloridzin-mediated inhibition (SGLT1): 5.77 fold
effect of phloridzin on cellular uptake and transport of the flavonoid (SGLT1): significantly reduced the amount of cellular and transported
inhibition of glucose uptake (Caco-2 cells): inhibited glucose uptake
